Assay results taken from paper PMC6536312 (Bioorganic & medicinal chemistry, 2019).
Like-named read-outs stand apart in the source and are kept apart here.

Key:
σ2 receptor [1] = molecular target: T1, σ2 receptor (Rattus norvegicus, UniProt Q5U3Y7); test: Radioligand binding assay at sigma-2 receptor; settings: for fold lower affinity at the σ2 receptor than compound 3: vs compound 3
T1 sequence (Q5U3Y7 1-176): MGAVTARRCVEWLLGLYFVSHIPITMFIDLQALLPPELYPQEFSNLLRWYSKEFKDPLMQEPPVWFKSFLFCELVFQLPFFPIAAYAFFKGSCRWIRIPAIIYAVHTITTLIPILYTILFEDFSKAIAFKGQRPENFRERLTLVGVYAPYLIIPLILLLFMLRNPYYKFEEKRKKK

σ1 receptor = σ1 receptor (Cavia porcellus, UniProt Q60492); test: Radioligand binding assay at sigma-1 receptor
σ1 receptor, sequence (Q60492 whole entry): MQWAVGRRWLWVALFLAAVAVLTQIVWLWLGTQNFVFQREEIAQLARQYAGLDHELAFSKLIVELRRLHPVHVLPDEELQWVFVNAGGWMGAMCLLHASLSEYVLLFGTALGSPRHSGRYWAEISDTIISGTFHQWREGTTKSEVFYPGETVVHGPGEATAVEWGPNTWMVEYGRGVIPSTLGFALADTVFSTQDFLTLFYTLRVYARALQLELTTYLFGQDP

Panc-1 cells = test: Cell viability study; assay type: cell-based, human
Summary of the method: (§1)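 Cells were maintained in high-glucose GlutaMax DMEM with 10% heat-inactivated FBS. They were seeded at 20,000/well, left overnight in 5% FBS medium, then dosed in 1:9 DMSO/acetone against vehicle controls, redosed every 24 h for the 48 h and 72 h runs. Resazurin (0.02% in PBS) was added for 2-3 h, read at ex 560/em 590 nm. IC50 came from nonlinear regression of log concentration versus % control.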

MDA-MB-231 cells = test: Cell viability study; assay type: cell-based, human
Summary of the method: as §1

σ2 receptor [2] = molecular target: T1, σ2 receptor; settings: previously reported; cited from earlier work

Structure (SMILES): O=C1c2ccccc2CC1CCN1CCCN(c2ccc(Cl)cc2)CC1 (stereo not shown) [Compound 4, 2-(2-(4-(4-chlorophenyl)-1,4-diazepan-1-yl)ethyl)-2,3-dihydro-1H-inden-1-one]
- fold lower affinity at the σ2 receptor than compound 3 (σ2 receptor [1]): over 7 fold
- fold higher affinity than compound 3 at the σ1 receptor (σ1 receptor; vs compound 3): 3 fold

Structure (SMILES): O=C1c2ccc(F)cc2CC1CCN1CCCN(c2ccc(Cl)cc2)CC1 (stereo not shown) [Compound 3]
- fold higher affinity for σ2 receptor compared to compound 1 (σ2 receptor [1]; vs compound 1): greater than 9 fold
- fold lower affinity for the σ1 receptor compared to compound 1 (σ1 receptor; vs compound 1): more than 2 fold

Structure (SMILES): O/N=C(\CCCN1CCCN(c2ccc(Cl)cc2)CC1)c1ccc(F)cc1 [Compound 12, 4-(4-(4-chlorophenyl)-1,4-diazepan-1-yl)-1-(4-fluorophenyl)butan-1-one oxime]
- IC50, cell viability (Panc-1 cells): sub-micromolar

Structure (SMILES): N.N.[Cl][Pt][Cl] [Cisplatin]
- IC50 (MDA-MB-231 cells; read-out: IC50 (48 h), cell viability, MDA-MB-231, 48 h treatment): 50 ± 9.8 µM
- IC50 (MDA-MB-231 cells; read-out: IC50 (72 h), cell viability, MDA-MB-231, 72 h treatment): 64.2 ± 4.3 µM

Structure (SMILES): O=C1c2ccc(Cl)cc2CC1CCN1CCCN(c2ccc(Cl)cc2)CC1 (stereo not shown) [Compound 8, 5-chloro-2-(2-(4-(4-chlorophenyl)-1,4-diazepan-1-yl)ethyl)-2,3-dihydro-1H-inden-1-one]
- fold lower affinity at the σ2 receptor than compound 3 (σ2 receptor [1]): over 31 fold

Structure (SMILES): O=C(CCCN1CCCN(c2ccc(Cl)cc2)CC1)c1ccc(F)cc1 [Compound 1, 4-(4-(4-chlorophenyl)-1,4-diazepan-1-yl)-1-(4-fluorophenyl)butan-1-one]
- IC50, cell viability (Panc-1 cells): sub-micromolar
- Ki(σ1)/Ki(σ2) (σ2 receptor [2]): 4.3
